Measured values from ChEMBL document CHEMBL3856229, “Hybrid Antibiotic Overcomes Resistance in P. aeruginosa by Enhancing Outer Membrane Penetration and Reducing Efflux” (J Med Chem, 2016).
≈ marks a conversion by molar mass, not a printed value.

Experiments:
Pseudomonas aeruginosa [1] = test: Antibacterial activity against multidrug-resistant/tobramycin-susceptible Pseudomonas aeruginosa isolate 86052; type: functional
Staphylococcus aureus [2] = test: Antibacterial activity against Staphylococcus aureus ATCC 29213 after 24 hrs by microtitre broth dilution method; type: functional; details: ATCC 29213, 24 h
Staphylococcus aureus [3] = test: Antibacterial activity against methicillin-resistant Staphylococcus aureus ATCC 33592 after 24 hrs by microtitre broth dilution method; type: functional; details: ATCC 33592, 24 h
[4] = tested on: Staphylococcus epidermidis; test: Antibacterial activity against methicillin-susceptible Staphylococcus epidermidis isolate CANWARD-2008 81388 after 24 hrs by microtitre broth dilution method; type: functional; details: isolate CANWARD-2008 81388, 24 h
[5] = tested on: Staphylococcus epidermidis; test: Antibacterial activity against methicillin-resistant Staphylococcus epidermidis isolate CAN-ICU 61589 after 24 hrs by microtitre broth dilution method; type: functional; details: isolate CAN-ICU 61589, 24 h
Enterococcus faecalis = test: Antibacterial activity against Enterococcus faecalis ATCC 29212 after 24 hrs by microtitre broth dilution method; type: functional; details: ATCC 29212, 24 h
Enterococcus faecium = test: Antibacterial activity against Enterococcus faecium ATCC 27270 after 24 hrs by microtitre broth dilution method; type: functional; details: ATCC 27270, 24 h
Streptococcus pneumoniae = test: Antibacterial activity against Streptococcus pneumoniae ATCC 49619 after 24 hrs by microtitre broth dilution method; type: functional; details: ATCC 49619, 24 h
Escherichia coli [6] = test: Antibacterial activity against gentamicin-resistant Escherichia coli isolate CAN-ICU 61714 after 24 hrs by microtitre broth dilution method; type: functional; details: isolate CAN-ICU 61714, 24 h
Escherichia coli [7] = test: Antibacterial activity against amikacin-resistant Escherichia coli isolate CAN-ICU 63074 after 24 hrs by microtitre broth dilution method; type: functional; details: isolate CAN-ICU 63074, 24 h
Escherichia coli [8] = test: Antibacterial activity against gentamicin/tobramycin/ciprofloxacin-resistant Escherichia coli isolate CANWARD-2011 97615 harboring AAC3-2A after 24 hrs by microtitre broth dilution method; type: functional; details: isolate CANWARD-2011 97615, 24 h
Pseudomonas aeruginosa [9] = test: Antibacterial activity against Pseudomonas aeruginosa ATCC 27853 after 24 hrs by microtitre broth dilution method; type: functional; details: ATCC 27853, 24 h
Pseudomonas aeruginosa [10] = test: Antibacterial activity against gentamicin-resistant Pseudomonas aeruginosa isolate CAN-ICU 62308 after 24 hrs by microtitre broth dilution method; type: functional; details: isolate CAN-ICU 62308, 24 h
Pseudomonas aeruginosa [11] = test: Antibacterial activity against gentamicin/tobramycin-resistant Pseudomonas aeruginosa isolate CANWARD-2011 96846 after 24 hrs by microtitre broth dilution method; type: functional; details: isolate CANWARD-2011 96846, 24 h
[12] = tested on: Stenotrophomonas maltophilia; test: Antibacterial activity against Stenotrophomonas maltophilia isolate CAN-ICU 62584 after 24 hrs by microtitre broth dilution method; type: functional; details: isolate CAN-ICU 62584, 24 h
Acinetobacter baumannii = test: Antibacterial activity against Acinetobacter baumannii isolate CAN-ICU 63169 after 24 hrs by microtitre broth dilution method; type: functional; details: isolate CAN-ICU 63169, 24 h
Klebsiella pneumoniae = test: Antibacterial activity against Klebsiella pneumoniae ATCC 13883 after 24 hrs by microtitre broth dilution method; type: functional; details: ATCC 13883, 24 h
Pseudomonas aeruginosa [13] = test: Antibacterial activity against multidrug/extremely drug-resistant/colistin-susceptible Pseudomonas aeruginosa isolate 100036; type: functional
Pseudomonas aeruginosa [14] = test: Antibacterial activity against multidrug/extremely drug-resistant/colistin-susceptible Pseudomonas aeruginosa isolate 101885; type: functional
Pseudomonas aeruginosa [15] = test: Antibacterial activity against multidrug/extremely drug-resistant/colistin-susceptible Pseudomonas aeruginosa isolate 259-96918; type: functional
Pseudomonas aeruginosa [16] = test: Antibacterial activity against multidrug/extremely drug-resistant/colistin-susceptible Pseudomonas aeruginosa isolate 260-97103; type: functional
Pseudomonas aeruginosa [17] = test: Antibacterial activity against multidrug/extremely drug-resistant/colistin-susceptible Pseudomonas aeruginosa isolate 262-101856; type: functional
Pseudomonas aeruginosa [18] = test: Antibacterial activity against multidrug/extremely drug-resistant/colistin-susceptible Pseudomonas aeruginosa isolate 264-104354; type: functional
Pseudomonas aeruginosa [19] = test: Antibacterial activity against pandrug-resistant Pseudomonas aeruginosa isolate 91433; type: functional
Pseudomonas aeruginosa [20] = test: Antibacterial activity against pandrug-resistant Pseudomonas aeruginosa isolate 101243; type: functional
Pseudomonas aeruginosa [21] = test: Antibacterial activity against Pseudomonas aeruginosa PAO1; type: functional
Pseudomonas aeruginosa [22] = test: Antibacterial activity against multidrug-resistant/tobramycin-susceptible Pseudomonas aeruginosa isolate 86053; type: functional
Pseudomonas aeruginosa [23] = test: Antibacterial activity against multidrug-resistant/tobramycin-susceptible Pseudomonas aeruginosa isolate 86067; type: functional
Pseudomonas aeruginosa [24] = test: Antibacterial activity against multidrug-resistant/tobramycin-susceptible Pseudomonas aeruginosa isolate 86079; type: functional
Pseudomonas aeruginosa [25] = test: Antibacterial activity against multidrug-resistant/tobramycin-susceptible Pseudomonas aeruginosa isolate 86141; type: functional
Pseudomonas aeruginosa [26] = test: Antibacterial activity against multidrug-resistant/tobramycin-susceptible Pseudomonas aeruginosa isolate 92014; type: functional
Pseudomonas aeruginosa [27] = test: Antibacterial activity against multidrug-resistant/tobramycin-susceptible Pseudomonas aeruginosa isolate 108590; type: functional
Pseudomonas aeruginosa [28] = test: Antibacterial activity against multidrug-resistant/tobramycin-susceptible Pseudomonas aeruginosa isolate 79199; type: functional
Pseudomonas aeruginosa [29] = test: Antibacterial activity against multidrug-resistant/tobramycin-susceptible Pseudomonas aeruginosa isolate 80621; type: functional
Pseudomonas aeruginosa [30] = test: Antibacterial activity against multidrug-resistant/tobramycin-susceptible Pseudomonas aeruginosa isolate 83182; type: functional
Pseudomonas aeruginosa [31] = test: Antibacterial activity against multidrug-resistant/tobramycin-susceptible Pseudomonas aeruginosa isolate 84745; type: functional
Pseudomonas aeruginosa [32] = test: Antibacterial activity against multidrug-resistant/tobramycin-susceptible Pseudomonas aeruginosa isolate 85322; type: functional
Escherichia coli [33] = test: Antibacterial activity against Escherichia coli ATCC 25922 after 24 hrs by microtitre broth dilution method; type: functional; details: ATCC 25922, 24 h
Pseudomonas aeruginosa [34] = test: Antibacterial activity against extremely drug-resistant Pseudomonas aeruginosa isolate 104354 infected in Galleria mellonella assessed as larvae survival at 50 mg/kg administered as single dose measured after 24 hrs (reference value: 27 %); type: functional; details: isolate 104354, 24 h
Method in brief: (§1)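 Galleria mellonella larvae were infected with 10^6 CFU of XDR P. aeruginosa #104354, resistant to all antipseudomonal classes except colistin. A single injected drug dose was given 2 h post-infection: 50 mg/kg with survival read at 24 h, or 75 mg/kg with survival read at 96 h. Controls were infected untreated larvae and PBS-injected larvae. Two independent experiments of 15 larvae each (n = 30).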

Pseudomonas aeruginosa [35] = test: Antibacterial activity against extremely drug-resistant Pseudomonas aeruginosa isolate 104354 infected in Galleria mellonella assessed as larvae survival at 75 mg/kg administered as single dose measured after 96 hrs; type: functional; details: isolate 104354, 96 h; method in brief: as §1
Pseudomonas aeruginosa [36] = test: Induction of cytoplasmic membrane depolarization in Pseudomonas aeruginosa PAO1 by DiSC3(5) dye based fluorescence assay; type: functional
[37] = Inhibition of circular DNA translation in Escherichia coli S30 extract after 60 mins by luciferase reporter gene assay
Method in brief: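 Translation was run in an E. coli S30 extract with a luciferase read-out. Luminescence is expressed as a percentage of the no-antibiotic control, taken as 100%.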

Pseudomonas aeruginosa [38] = test: Ratio of MIC for Pseudomonas aeruginosa PAO1 after 25 serial passages to MIC for Pseudomonas aeruginosa PAO1 prior to 25 serial passages; type: functional
Method in brief: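 P. aeruginosa PAO1 exposed to sub-inhibitory (0.5 x MIC) drug over successive subcultures as a resistance-selection procedure. MIC compared after versus before passaging.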

## NC[C@H]1O[C@H](O[C@H]2[C@H](O)[C@@H](O[C@H]3O[C@H](CO)[C@@H](O)[C@H](N)[C@H]3O)[C@H](N)C[C@@H]2N)[C@H](N)C[C@@H]1O [TOBRAMYCIN]
Pseudomonas aeruginosa [1]
  MIC: 1 µg/mL (≈ 2.14 µM)
Staphylococcus aureus [2]
  MIC: ≤ 0.25 µg/mL
Staphylococcus aureus [3]
  MIC: ≤ 0.25 µg/mL
[4]
  MIC: ≤ 0.25 µg/mL
[5]
  MIC: 1 µg/mL (≈ 2.14 µM)
Enterococcus faecalis
  MIC: 8 µg/mL (≈ 17.1 µM)
Enterococcus faecium
  MIC: 8 µg/mL (≈ 17.1 µM)
Streptococcus pneumoniae
  MIC: 2 µg/mL (≈ 4.28 µM)
Escherichia coli [6]
  MIC: 8 µg/mL (≈ 17.1 µM)
Escherichia coli [7]
  MIC: 8 µg/mL (≈ 17.1 µM)
Escherichia coli [8]
  MIC: 128 µg/mL (≈ 274 µM)
Pseudomonas aeruginosa [9]
  MIC: 0.5 µg/mL (≈ 1.07 µM)
Pseudomonas aeruginosa [10]
  MIC: 16 µg/mL (≈ 34.2 µM)
Pseudomonas aeruginosa [11]
  MIC: 256 µg/mL (≈ 548 µM)
[12]
  MIC: > 512 µg/mL
Acinetobacter baumannii
  MIC: 32 µg/mL (≈ 68.4 µM)
Klebsiella pneumoniae
  MIC: ≤ 0.25 µg/mL
Pseudomonas aeruginosa [13]
  MIC: 64 µg/mL (≈ 137 µM)
Pseudomonas aeruginosa [14]
  MIC: < 0.5 µg/mL
Pseudomonas aeruginosa [15]
  MIC: > 64 µg/mL
Pseudomonas aeruginosa [16]
  MIC: 32 µg/mL (≈ 68.4 µM)
Pseudomonas aeruginosa [17]
  MIC: > 64 µg/mL
Pseudomonas aeruginosa [18]
  MIC: > 64 µg/mL
Pseudomonas aeruginosa [19]
  MIC: 8 µg/mL (≈ 17.1 µM)
Pseudomonas aeruginosa [20]
  MIC: > 64 µg/mL
Pseudomonas aeruginosa [21]
  MIC: 0.5 µg/mL (≈ 1.07 µM)
Pseudomonas aeruginosa [22]
  MIC: 1 µg/mL (≈ 2.14 µM)
Pseudomonas aeruginosa [23]
  MIC: > 64 µg/mL
Pseudomonas aeruginosa [24]
  MIC: 2 µg/mL (≈ 4.28 µM)
Pseudomonas aeruginosa [25]
  MIC: 1 µg/mL (≈ 2.14 µM)
Pseudomonas aeruginosa [26]
  MIC: 1 µg/mL (≈ 2.14 µM)
Pseudomonas aeruginosa [27]
  MIC: 4 µg/mL (≈ 8.56 µM)
Pseudomonas aeruginosa [28]
  MIC: 2 µg/mL (≈ 4.28 µM)
Pseudomonas aeruginosa [29]
  MIC: 2 µg/mL (≈ 4.28 µM)
Pseudomonas aeruginosa [30]
  MIC: 1 µg/mL (≈ 2.14 µM)
Pseudomonas aeruginosa [31]
  MIC: 1 µg/mL (≈ 2.14 µM)
Pseudomonas aeruginosa [32]
  MIC: 1 µg/mL (≈ 2.14 µM)
Escherichia coli [33]
  MIC: 0.5 µg/mL (≈ 1.07 µM)
Pseudomonas aeruginosa [34]
  survival at 50 mg/kg: 20%
Pseudomonas aeruginosa [35]
  survival at 75 mg/kg: 0%
Pseudomonas aeruginosa [36]
  Activity: Dose-dependent effect
[37]
  IC50: 6.2 nM
Pseudomonas aeruginosa [38]
  Ratio: 512
